Results on six substances are retold here after article PMC4183631 (Journal of the American Chemical Society, 2014).

No end group written: not given here.

For orientation: stoichiometry N means a count of units in the complex or per binding partner.

The nature of data set [1]: Sedimentation velocity analytical ultracentrifugation. Conditions: lowest possible rotor speed (3000 rpm); white coat on the AUC cell. Type of data set: physicochemical.
The test system of the next data set is bacteria. The settings on record: cited from earlier work.
In data set [2] the test system is S. Typhimurium ATCC 14028. Kind of data set: Antimicrobial activity assay. Conditions: 20 μM peptide, AMA buffer (10 mM sodium phosphate, 1% TSB, pH 7.4), 1 h, 37 °C, colony counting; n = 3. Type of data set: cell-based, Salmonella enterica serovar Typhimurium. Put shortly: (§1)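 Cells grown overnight in dextrose-free TSB (37 °C, 16 h), subcultured 1:100 to OD600 ~0.6, washed twice in AMA buffer, set to OD600 0.5, then diluted 1:250. 9 parts culture to 1 part 10× peptide (200 μM stock) or water control; 1 h, 37 °C, 150 rpm. Tenfold dilutions plated on TSB agar, 15 h, 37 °C; 30–200-colony plates counted. Three trials, ≥2 peptide preparations; mean and standard deviation.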

Data set [3] concerns L. monocytogenes ATCC 19115. Kind of data set: Bacterial agglutination assay. Type of data set: cell-based, Listeria monocytogenes. Conditions: for peptide concentration at which the bacteria were agglutinated: 0–20 μM peptide, 50% MHB pH 7.4, 6 h, OD600. Put shortly:
(§2)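 Mid-log bacteria (LB for E. coli, BHI for Listeria), washed, held at OD600 0.25 in 50% MHB pH 7.4. Mixed 9:1 with 10× peptide (50, 100, 200 μM stocks) or water in a cuvette; OD600 read over time. At 6 h, for 20 μM samples, supernatant and agglutinate resuspended in fresh 50% MHB were serially diluted and plated (37 °C; LB agar 15 h, BHI agar 20 h). Three trials; mean ± SD.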

For data set [4], the system named is L. monocytogenes ATCC 19115. Kind of data set: Antimicrobial activity assay. Type of data set: cell-based, Listeria monocytogenes. The settings on record: 20 μM peptide, AMA buffer (10 mM sodium phosphate, 1% TSB, pH 7.4), 1 h, 37 °C, colony counting; n = 3. Put shortly:
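Strain grown overnight in BHI (37 °C, 16 h), subcultured 1:100 to OD600 ~0.6, washed twice in AMA buffer, set to OD600 0.5, then diluted 1:500. 9 parts culture to 1 part 10× peptide (200 μM stock) or water control; 1 h, 37 °C, 150 rpm. Tenfold dilutions plated on BHI agar, 20 h, 37 °C; 30–200-colony plates counted. Three trials, ≥2 peptide preparations; mean and standard deviation.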

The subject of data set [5] is E. coli ATCC 25922. Kind of data set: Antimicrobial activity assay. Type of data set: cell-based, Escherichia coli. The settings on record: 20 μM peptide, AMA buffer (10 mM sodium phosphate, 1% TSB, pH 7.4), 1 h, 37 °C, colony counting; n = 3. Put shortly:
as §1

The test system of a further data set is S. aureus ATCC 25923. Nature of the data set: Antimicrobial activity assay. Type of data set: cell-based, Staphylococcus aureus. The settings on record: 20 μM peptide, AMA buffer (10 mM sodium phosphate, 1% TSB, pH 7.4), 1 h, 37 °C, colony counting; n = 3. Put shortly: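 Strain grown overnight in dextrose-free TSB (37 °C, 16 h), subcultured 1:100 to OD600 ~0.6, washed twice in AMA buffer, set to OD600 0.6, then diluted 1:100. 9 parts culture to 1 part 10× peptide (200 μM stock) or water control; 1 h, 37 °C, 150 rpm. Tenfold dilutions plated on TSB agar, 20 h, 37 °C; 30–200-colony plates counted. Three trials, ≥2 peptide preparations; mean and standard deviation.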

The test system of data set [6] is E. coli ATCC 25922. Nature of the data set: Bacterial agglutination assay. Type of data set: cell-based, Escherichia coli. Conditions: for peptide concentration at which the bacteria were agglutinated: 0–20 μM peptide, 50% MHB pH 7.4, 6 h, OD600. Put shortly:
as §2

Data set [7] concerns the target HD6 F29A mutant, oxidized form (human). Nature of the data set: AUC.
Where [8] appears, read: 20 μM peptide, 6 h, bacterium not given.
Where [9] appears, read: 20 μM peptide, bacterial culture 10^8 CFU/mL in cuvette.
[10] abbreviates: 20 μM peptide, 6 h, mean ± SDM, n = 3.

Regarding “AFTCHCRR-SCYSTEYSYGTCTVMGINHRFCCL (bicyclic or more) [HD6, Human α-defensin 6]”, in data set [1], the “time within which the peptide sedimented (rapid peptide aggregation)” value is at most 15 min. Moreover, in the data set on bacteria, the “antibacterial activity in vitro” value is “negligible antibacterial activity”. Also, the antibacterial activity entry (in data set [2]; in [4]; with E. coli ATCC 25922 [5]; in the data set with S. aureus ATCC 25923) was “neither HD6 nor the mutants exhibit significant antibacterial activity” each time. Moreover, the “CFU/mL of the resuspension following agitation” value (in data set [3] (setting [8]); with E. coli ATCC 25922 [6] (setting [8])) was “comparable to that of the untreated control” throughout. Also, the “log reduction in CFU/mL of the supernatant relative to the bacteria-only control” value (in data set [3] (setting [8]); with E. coli ATCC 25922 [6] (setting [8])) was “ca. 1.3 fold log” in each case. Moreover, the “time for clumps to sediment to the bottom of the cuvette and clarify the medium” value (in [3] (setting [9]); in the data set with E. coli ATCC 25922 [6] (setting [9])) was around 2 h in each case. For the same substance, the “time to bacterial clumping observed by the eye after mixing” value (in data set [3] (setting [9]); with E. coli ATCC 25922 [6] (setting [9])) was at most 5 min throughout.
For “ATCYCRTGRCATRESLSGVCEISGRLYRLCCR (also: bicyclic or more (positions not given here)) [HD5, reference compound]”, the “antibacterial activity in vitro” value in the data set with bacteria is listed as “broad-spectrum antibacterial activity”.
Take “H27W (AFTCHCRRSCYSTEYSYGTCTVMGINWRFCCL; disulfide (positions not given here); ends not checked; UniProt Q01524 69-100, looked up, variant H27W)”: the “peptide concentration at which the bacteria were agglutinated” value (“peptide concentration” for short) (in data set [3]; with E. coli ATCC 25922 [6]) was at least 10 µM in each case.
Substance “HD6 F29A mutant, oxidized form (peptide)” registered a stoichiometry N in data set [7] of 2.
As to “I25T (AFTCHCRRSCYSTEYSYGTCTVMGTNHRFCCL; disulfide (positions not given here); ends not checked; UniProt Q01524 69-100, looked up, variant I25T)”, the “peptide concentration” value (in data set [3]; in the data set on E. coli ATCC 25922 [6]) was at least 10 µM each time.
As for “V22T (AFTCHCRRSCYSTEYSYGTCTTMGINHRFCCL; disulfide (positions not given here); ends not checked; UniProt Q01524 69-100, looked up, variant V22T)”, the “peptide concentration” value (in data set [3]; in the data set with E. coli ATCC 25922 [6]) was at least 10 µM throughout. Besides, the “CFU/mL reduction of the supernatant, in words” value (in [3] (setting [10]); in the data set with E. coli ATCC 25922 [6] (setting [10])) was “smaller decrease in CFU/mL for the supernatant” each time.
